High-throughput results deposited in PubChem by several laboratories.
Env fusion inh – HIV envelope-mediated fusion inhibition. HeLa-JRFL Env/CEM21 cell fusion, luciferase. inhibition, % at 12.3 µM. actives 1.1% (n = 360,000). AID 651610;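 active = mean replicate inhibition score of at least 50 and every replicate individually at or above 50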;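 also: 0% = plate neutral controls and 100% = maraviroc near 300 nM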
NR2E3 ag-1 – human photoreceptor-specific nuclear receptor agonism; inhibition of corepressor binding, % at 3.98 µM; AID 602229; actives 0.35% (n = 360,000); Q9Y5X4; CHO-S Gal4-NCOR/VP16-NR2E3 two-hybrid, luciferase;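 active = inhibition above the mean of all tested compounds plus 3 SD, cut at about 70% in these data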;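 also: 0% = DMSO with NR2E3 transfected cells and 100% = cells lacking NR2E3 construct; higher means lower luciferase signal from less NR2E3 corepressor binding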
Target sequence (Q9Y5X4 whole entry, looked up, the tested form may be a part): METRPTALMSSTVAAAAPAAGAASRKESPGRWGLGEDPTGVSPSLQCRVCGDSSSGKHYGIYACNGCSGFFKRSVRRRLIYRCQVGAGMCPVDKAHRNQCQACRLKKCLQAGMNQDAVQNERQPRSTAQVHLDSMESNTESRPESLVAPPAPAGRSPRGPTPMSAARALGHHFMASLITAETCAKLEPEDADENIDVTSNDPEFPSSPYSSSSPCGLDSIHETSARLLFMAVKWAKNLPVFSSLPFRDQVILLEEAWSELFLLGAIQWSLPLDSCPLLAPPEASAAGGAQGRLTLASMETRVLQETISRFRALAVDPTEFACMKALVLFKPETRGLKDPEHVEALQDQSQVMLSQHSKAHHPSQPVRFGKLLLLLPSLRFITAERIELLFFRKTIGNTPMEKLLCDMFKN
NR2E3 ag-2 – agonists of human nuclear receptor NR2E3. actives 0.12% (n = 320,000). Q9Y5X4. GST-NR2E3/biotin-RetCOR TR-FRET, 1536-well. inhibition of corepressor binding, % at 4.78 µM;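 active = percent inhibition above the cutoff of mean plus 3 SD of all tested compounds, set per screening campaign, cut at about 20% in these data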;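 also: 0% = DMSO wells and 100% = biotin wells as full block of FRET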
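system = GST-tagged NR2E3 plus biotinylated RetCOR corepressor | input = 1.35 nM GST-NR2E3 | also added = 7 nM biotin-RetCOR | schedule = 5 h incubation at 4 °C | measured by = TR-FRET with europium anti-GST and streptavidin-D2, 340 nm excitation | read-out = percent loss of FRET ratio relative to control wells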
V-ATPase pH – regulators of yeast V-ATPase proton transport; response, % at 10 µM; S. cerevisiae, pHLuorin cytosolic pH fluorescence; AID 504577; actives 0.37% (n = 350,000); in the data active = response mostly above about 7.3%, no sharp cut-off; inactive = mostly below about 5.4%; also: actives read high
GalR3 antag – human GalR3 antagonism; actives 0.44% (n = 360,000); O60755; HEK293 GalR3-CNG cAMP membrane potential fluorescence; galR3 body fused to GalR1 C-terminus; inhibition, % at 3 µM;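 active = inhibition above the screen-wide average plus 3 SD, cut at about 13% in these data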;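 also: forskolin and galanin both at EC90 stimulate the cells; cAMP rise reported by CNG channel membrane potential dye signal; 0% = forskolin plus galanin with DMSO and 100% = forskolin alone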
GAA850 FXN act – activators of GAA850 frataxin (FXN) promoter; HEK293 lucGAA850 FXN promoter luciferase reporter, 24 h; percent of 10 µM SAHA response; actives 0.56% (n = 360,000); activation, % at 6 µM;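 active = activation above the average of all compounds screened plus 3 SD, cutoff fixed separately per campaign, cut at about 7.5% in these data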;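 also: 0% = DMSO wells and 100% = 10 µM SAHA wells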
V-ATPase pH SP – yeast V-ATPase proton transport regulation; shares compounds with V-ATPase pH; S. cerevisiae pHLuorin cytosolic pH; response, % at 10 µM; actives 2% (n = 980); AID 602197; in the data active = response above about 24%;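 also: plate controls were vehicle wells for no effect and positive control wells for full effect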
* hit, by the source's call; / = not tested or not shown; [ ] = remark or other dose. Only some compounds are listed: those with a hit (about 2.2% of all), similar ones and a draw of the others.

SMILES	Env fusion inh	NR2E3 ag-1	NR2E3 ag-2	V-ATPase pH	GalR3 antag	GAA850 FXN act	V-ATPase pH SP
CCCCn1c(N)c(N(CC(C)C)C(=O)CC2OC(=O)c3ccccc32)c(=O)[nH]c1=O (stereo not drawn)	-6	-3	0	11*	-4	0	1
C[C@H](CO)N1C[C@H](C)[C@@H](CN(C)Cc2ccc(Oc3ccccc3)cc2)Oc2ccc(N(C)C)cc2CC1=O	-3[16.7 µM]	/	/	/	/	/	/
CCN(CC)C(=O)CSc1nnc(-c2ccccc2)o1	-20	-97	5	-1	-1	6	2
CCOC(=O)c1c(NC(=O)COC(=O)CCNS(=O)(=O)c2ccccc2)sc(C(=O)NC)c1C	/	14	/	9.8*	-8	-2	1
CCN(CC)C(=O)CCSc1nnc(-c2ccncc2)o1	3	7	1	1	-5	0	/
COc1ccc(-c2nc3ccccc3[nH]2)cc1	/	-137	-2	-1	-3	0	/
CCOc1ccc(-c2nnc(SCC(=O)NC3CC3)o2)cc1	/	-10	0	10.0*	-8	1	-1
CCC(=O)OCC(=O)N=c1sccn1Cc1ccc(C)cc1	-7	16	-1	-2	-2	3	/
COc1cccc(OCc2nnc(SCC(=O)OCc3ccccc3)o2)c1	-7	9	-1	2	-6	-1	/
C[C@@H]1CN([C@@H](C)CO)S(=O)(=O)c2ccc(Br)cc2O[C@H]1CN(C)C(=O)c1ccccc1	6	-10	/	69*	-4	-2	1
CCN(C[C@H]1N[C@@](CC)(C(=O)OC)[C@H]2C(=O)N(Cc3ccccc3)C(=O)[C@@H]12)C(=O)COC	4	-8	/	0	-5	-2	/
CCN(C[C@H]1N[C@@](CC)(C(=O)OC)[C@H]2C(=O)N(C)C(=O)[C@@H]12)C(=O)Nc1ccc(Cl)cc1	-100	-6	/	3	-5	-3	/
CCOc1ccc(N(C(=O)/C=C/C(=O)Nc2cc(C)on2)C(C(=O)NC2CCCC2)c2ccccc2C)cc1 (stereo not drawn)	/	-29	1	7	-2	-2	/
O=S(=O)(c1ccc(Cl)nc1)N1CCc2ccccc21	-49	11	0	12*	-1	0	1
O=C(CSc1n[nH]c(-c2ccco2)n1)Nc1ccccc1Cl	11	25	1	12*	-9	-1	-3
CCc1ccc(C(C(=O)NC2CCCC2)N(C(=O)/C=C/C(=O)Nc2cc(C)on2)c2ccccc2C)cc1 (stereo not drawn)	77*	-6	6	10*	-1	-2	2
Cc1ccc(S(=O)(=O)N(C)C[C@@H]2Oc3c(NC(=O)c4ccncc4)cccc3C(=O)N([C@H](C)CO)C[C@@H]2C)cc1	-50[16.7 µM]	/	/	/	/	/	/
COc1ccc(Nc2nccc(-c3ccc(C#N)cc3)n2)cc1	-10	19	1	0	-9	1	/
O=C(CSc1n[nH]c(-c2ccco2)n1)Nc1ccccc1F	2	-16	2	0	7	-2	/
CCOC(=O)c1c(-c2ccc(C)o2)csc1NC(=O)CSc1nnc(C)s1	2	-17	3	9.2*	-5	-1	-1
O=C(CSc1nnc(-c2ccccc2)o1)OCc1ccccc1	/	-21	-2	-5	-4	-2	3
CC1=C(C#N)CCC(=O)N1Cc1c(F)cccc1Cl	15	7	2	9	0	0	-3
O=C(C[C@@H]1C=C[C@H](NC(=O)NC2CCCCC2)[C@H](CO)O1)NCc1ccc(Cl)cc1	31[16.7 µM]	/	/	/	/	/	/
CC(C)NC(=O)N(C)C[C@@H]1Oc2cc(Br)ccc2S(=O)(=O)N([C@H](C)CO)C[C@H]1C	-37[16.7 µM]	/	/	/	/	/	/
O=C(C[C@H]1C[C@@H]2c3cc(NC(=O)C4CCOCC4)ccc3O[C@@H]2[C@H](CO)O1)NCc1cc(F)ccc1F	-18[16.7 µM]	/	/	/	/	/	/
SMILES	Env fusion inh	NR2E3 ag-1	NR2E3 ag-2	V-ATPase pH	GalR3 antag	GAA850 FXN act	V-ATPase pH SP
CC(C)C#Cc1cnc2c(c1)C(=O)N([C@H](C)CO)C[C@@H](C)[C@H](CN(C)C(=O)Cc1ccncc1)O2	-34[16.7 µM]	/	/	/	/	/	/
CC(C)C#Cc1cnc2c(c1)C(=O)N([C@H](C)CO)C[C@@H](C)[C@@H](CN(C)C(=O)Nc1ccc(F)cc1)O2	0[16.7 µM]	/	/	/	/	/	/
COc1ccc(Cc2n[nH]c(=O)c3ccccc23)cc1OC	-107	14	-3	22*	-1	2	3
CCc1c(C#N)c(=O)[nH]c(=O)n1-c1ccccc1	0	-4	-1	10.0*	-3	0	-1
C[C@H](CO)N1C[C@H](C)[C@H](CN(C)C(=O)C2CC2)Oc2cc(Br)ccc2S1(=O)=O	31[16.7 µM]	/	/	/	/	/	/
Cc1ccc(C(=O)Nc2ncc(C)s2)o1	-58	-82	3	8.8*	-7	1	0
CCOc1ccc(CCNC(=O)CSc2cc(=O)n(CC)c3ccccc23)cc1OCC	/	12	0	14*	-12	2	-3
COCCNC(=O)C(c1ccc(C)o1)N(Cc1ccc(F)cc1)C(=O)Cn1nnc2ccccc21 (stereo not drawn)	/	-14	1	24*	3	0	-2
Cc1cnc2ncc3sccc3c2c1	21	-12	1	1	-1	-1	/
CN1C(=O)c2cc(NC(=O)c3cccs3)ccc2OC[C@H]2O[C@@H](CC(=O)N3CCCCC3)CC[C@H]21	3[16.7 µM]	/	/	/	/	/	/
CCCCn1c(N)c(N(CC(C)C)C(=O)CN2C(=O)c3ccccc3C2=O)c(=O)[nH]c1=O	0	-6	-3	6	2	0	/
C[C@@H]1CCCCO[C@H](CN(C)CC2CCCCC2)[C@@H](C)CN([C@H](C)CO)C(=O)c2cc(NC(=O)C3CCCCC3)ccc2O1	-14[16.7 µM]	/	/	/	/	/	/
CSc1nc(N)c(NC(=O)c2ccc(Br)o2)c(=O)[nH]1	19	-8	0	11*	-2	1	3
CC(C)(C)n1cnc(C(N)=O)c1N	-2	8	1	9.5*	-3	0	2
COCCNC(=O)C(c1ccccc1)N(Cc1cccs1)C(=O)Cn1nnc2ccccc21 (stereo not drawn)	-50	7	-1	24*	-4	1	-6
CCOC(=O)c1nc2c(ccc3ccccc32)cc1C	-19	-13	1	3	-7	1	-1
COc1ccc(CCCC(=O)N/N=C\c2cccs2)cc1	-5	0	1	8.6*	-6	3	-1
CO[C@@H]1CN(C)C(=O)c2ccc(NS(=O)(=O)c3ccc(Cl)cc3)cc2OC[C@@H](C)N(C(=O)Cc2cccnc2)C[C@H]1C	-7[16.7 µM]	/	/	/	/	/	/
COCCNC(=O)C(c1ccncc1)N(Cc1ccccc1)C(=O)Cn1nnc2ccccc21 (stereo not drawn)	7	6	-1	-3	-5	5	/
CCc1ccc(/C(C)=N/NC(=O)CNC(=O)/C=C/c2ccco2)cc1	/	-3	5	25*	/	1	0
CC(C)(C)NC(=O)c1cc2c(ccc3ccccc32)oc1=O	4	2	0	8.9*	-7	4	-9
